Reference: ChEMBL document CHEMBL4043220, “Rational design of conformationally constrained oxazolidinone-fused 1,2,3,4-tetrahydroisoquinoline derivatives as potential PDE4 inhibitors” (Bioorg Med Chem, 2017)

Assays:
[1] = biological target: 3',5'-cyclic-AMP phosphodiesterase 4D (Homo sapiens, UniProt Q08499); test: Inhibition of PDE4D isolated from human U937 cells using [3H]-cAMP incubated for 30 mins
[2] = biological target: T1, 3',5'-cyclic-AMP phosphodiesterase 4B (Homo sapiens, UniProt Q07343); test: Inhibition of PDE4B isolated from human U937 cells using [3H]-cAMP incubated for 30 mins
PBMC [3] = test: Inhibition of LPS-induced TNFalpha production in human PBMC pre-incubated for 30 mins before LPS stimulation for 18 hrs by TR-FRET assay; type: functional, cell-based
Summary of the method: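 PBMCs isolated from buffy coats (blood diluted 1:1 saline) and suspended at 5 × 10⁵ cells/mL in RPMI 1640 with 0.5% human serum albumin, pen/strep, 2 mM L-glutamine. 30 min compound pre-incubation, then 18 h LPS stimulation; supernatant TNF-α by TR-FRET (665 nm signal, 620 nm control); IC50 in μM.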

Rattus norvegicus = test: Inhibition of LPS-induced neutropenia in Sprague-Dawley rat model of asthma assessed as reduction in neutrophils in BAL fluid at 10 mg/kg, po pre-treated 30 mins before LPS challenge and measured 6 hrs after LPS injection relative to untreated control; type: functional; conditions: in the assay text read “neutrophilia” for “neutropenia”
Summary of the method: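 Male Sprague Dawley rats acclimatized one week, randomized by weight (n = 6). Compound at 10 mg/kg po in 0.25% carboxymethyl cellulose vehicle given 30 min before 40 min exposure to 100 μg/mL E. coli LPS (B4). BAL at 6 h after exposure; total cell count and differential count versus control.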

Mus musculus = test: Inhibition of LPS-induced TNFalpha production in Swiss Albino mouse model of sepsis at 10 mg/kg, po pre-treated 30 mins before LPS challenge and measured 90 mins post LPS injection by ELISA method relative to untreated control; type: functional
Summary of the method: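 Female Swiss albino mice, weight-matched groups (n = 6), fasted 20 h with water; test compound given orally at 10 mg/kg as suspension in 0.5% Tween 80 / 0.25% sodium CMC, controls vehicle only. 30 min later 500 μg E. coli LPS (B4) i.p. in phosphate buffer; retro-orbital bleed at 90 min, serum TNF-α by mouse ELISA.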

PDE8A = PDE8A (Homo sapiens, UniProt O60658); test: Inhibition of human PDE8A at 100 uM
PDE6C = PDE6C (Homo sapiens, UniProt P51160); test: Inhibition of human PDE6C at 100 uM
PDE11A = PDE11A (Homo sapiens, UniProt Q9HCR9); test: Inhibition of human PDE11A at 100 uM
PDE1A = PDE1A (Homo sapiens, UniProt P54750); test: Inhibition of human PDE1A at 100 uM
PDE5A = PDE5A (Homo sapiens, UniProt O76074); test: Inhibition of human PDE5A at 100 uM
PDE9A = PDE9A (Homo sapiens, UniProt O76083); test: Inhibition of human PDE9A at 100 uM
PDE2A = PDE2A (Homo sapiens, UniProt O00408); test: Inhibition of human PDE2A at 100 uM
[4] = biological target: T1, 3',5'-cyclic-AMP phosphodiesterase 4B; test: Inhibition of human PDE4B at 100 uM
PDE3B = PDE3B (Homo sapiens, UniProt Q13370); test: Inhibition of human PDE3B at 100 uM
PDE7A = PDE7A (Homo sapiens, UniProt Q13946); test: Inhibition of human PDE7A at 100 uM
PBMC [5] = test: Potency index, ratio of IC50 for rolipram to IC50 for test compound for inhibition of LPS-induced TNFalpha production in human PBMC pre-incubated for 30 mins before LPS stimulation for 18 hrs by TR-FRET assay; type: functional
PDE10A = PDE10A (Homo sapiens, UniProt Q9Y233); test: Inhibition of human PDE10A at 100 uM

T1 sequence (Q07343 whole entry): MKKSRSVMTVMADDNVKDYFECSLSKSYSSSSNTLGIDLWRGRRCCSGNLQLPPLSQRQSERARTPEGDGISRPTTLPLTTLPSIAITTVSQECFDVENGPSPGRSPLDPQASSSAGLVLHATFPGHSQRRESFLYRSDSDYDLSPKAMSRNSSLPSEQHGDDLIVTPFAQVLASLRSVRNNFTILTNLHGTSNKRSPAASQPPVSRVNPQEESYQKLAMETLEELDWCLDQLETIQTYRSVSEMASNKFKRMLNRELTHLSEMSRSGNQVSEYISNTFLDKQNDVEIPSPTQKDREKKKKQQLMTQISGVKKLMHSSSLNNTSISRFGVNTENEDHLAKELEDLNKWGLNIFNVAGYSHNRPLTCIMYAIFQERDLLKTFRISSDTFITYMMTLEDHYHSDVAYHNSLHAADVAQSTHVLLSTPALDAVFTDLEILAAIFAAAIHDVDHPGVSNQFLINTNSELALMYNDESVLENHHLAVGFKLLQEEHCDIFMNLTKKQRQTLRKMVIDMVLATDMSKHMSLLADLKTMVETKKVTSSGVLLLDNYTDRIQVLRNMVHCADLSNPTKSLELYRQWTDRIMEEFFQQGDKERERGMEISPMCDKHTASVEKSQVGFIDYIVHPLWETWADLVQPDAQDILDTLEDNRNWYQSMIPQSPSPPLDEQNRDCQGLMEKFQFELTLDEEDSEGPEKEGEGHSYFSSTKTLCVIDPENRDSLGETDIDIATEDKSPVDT
Chain of 3',5'-cyclic-AMP phosphodiesterase 4D (Q08499 whole entry): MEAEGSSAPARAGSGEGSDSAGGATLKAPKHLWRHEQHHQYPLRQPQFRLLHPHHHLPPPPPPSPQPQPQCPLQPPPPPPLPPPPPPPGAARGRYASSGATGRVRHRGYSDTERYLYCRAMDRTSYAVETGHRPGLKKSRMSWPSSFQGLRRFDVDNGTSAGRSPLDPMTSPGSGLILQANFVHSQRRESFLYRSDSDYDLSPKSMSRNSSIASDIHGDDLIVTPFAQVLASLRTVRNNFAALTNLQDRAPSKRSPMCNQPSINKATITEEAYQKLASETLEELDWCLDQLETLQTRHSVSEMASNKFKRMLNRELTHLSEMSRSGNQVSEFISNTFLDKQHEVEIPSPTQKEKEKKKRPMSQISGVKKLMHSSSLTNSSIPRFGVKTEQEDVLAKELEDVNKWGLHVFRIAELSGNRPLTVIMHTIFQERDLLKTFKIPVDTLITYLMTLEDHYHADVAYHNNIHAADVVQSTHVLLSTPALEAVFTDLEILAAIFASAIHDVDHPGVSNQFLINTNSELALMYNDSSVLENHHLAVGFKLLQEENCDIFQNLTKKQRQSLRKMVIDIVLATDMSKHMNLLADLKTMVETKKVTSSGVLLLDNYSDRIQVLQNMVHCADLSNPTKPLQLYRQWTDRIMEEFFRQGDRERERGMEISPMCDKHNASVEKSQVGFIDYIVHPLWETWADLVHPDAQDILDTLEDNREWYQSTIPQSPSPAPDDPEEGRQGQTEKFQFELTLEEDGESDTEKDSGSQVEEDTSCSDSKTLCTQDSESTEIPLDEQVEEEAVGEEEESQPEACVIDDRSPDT
Chain of PDE3B (Q13370 whole entry): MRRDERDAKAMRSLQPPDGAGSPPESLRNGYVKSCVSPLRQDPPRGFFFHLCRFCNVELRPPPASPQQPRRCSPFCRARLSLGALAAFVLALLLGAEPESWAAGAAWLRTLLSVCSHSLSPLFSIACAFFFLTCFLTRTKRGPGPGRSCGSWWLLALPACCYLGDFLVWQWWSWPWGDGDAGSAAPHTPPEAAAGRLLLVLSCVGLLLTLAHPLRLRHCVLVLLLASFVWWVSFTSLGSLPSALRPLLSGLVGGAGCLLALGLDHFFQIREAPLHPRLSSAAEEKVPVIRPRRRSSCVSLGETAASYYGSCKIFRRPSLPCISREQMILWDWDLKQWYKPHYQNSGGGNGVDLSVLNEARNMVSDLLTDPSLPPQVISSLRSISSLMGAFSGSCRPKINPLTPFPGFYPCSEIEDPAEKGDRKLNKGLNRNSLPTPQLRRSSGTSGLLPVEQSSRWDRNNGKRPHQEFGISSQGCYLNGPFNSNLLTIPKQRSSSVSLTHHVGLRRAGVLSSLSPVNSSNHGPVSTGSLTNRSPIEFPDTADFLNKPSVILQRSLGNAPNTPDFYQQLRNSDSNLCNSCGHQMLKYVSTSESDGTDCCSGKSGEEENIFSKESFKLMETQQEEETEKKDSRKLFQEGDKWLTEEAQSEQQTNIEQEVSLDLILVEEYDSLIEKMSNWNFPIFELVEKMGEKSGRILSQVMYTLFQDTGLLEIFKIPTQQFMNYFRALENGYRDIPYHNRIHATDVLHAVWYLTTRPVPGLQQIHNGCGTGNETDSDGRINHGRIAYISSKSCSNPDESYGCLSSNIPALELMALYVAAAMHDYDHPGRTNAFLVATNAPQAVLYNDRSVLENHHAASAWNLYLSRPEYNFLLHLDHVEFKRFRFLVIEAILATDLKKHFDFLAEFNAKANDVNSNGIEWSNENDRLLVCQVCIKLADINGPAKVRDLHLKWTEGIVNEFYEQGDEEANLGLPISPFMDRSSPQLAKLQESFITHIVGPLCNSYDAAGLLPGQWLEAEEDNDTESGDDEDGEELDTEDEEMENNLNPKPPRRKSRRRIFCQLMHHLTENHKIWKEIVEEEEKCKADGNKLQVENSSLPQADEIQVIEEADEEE
Chain of PDE7A (Q13946 whole entry): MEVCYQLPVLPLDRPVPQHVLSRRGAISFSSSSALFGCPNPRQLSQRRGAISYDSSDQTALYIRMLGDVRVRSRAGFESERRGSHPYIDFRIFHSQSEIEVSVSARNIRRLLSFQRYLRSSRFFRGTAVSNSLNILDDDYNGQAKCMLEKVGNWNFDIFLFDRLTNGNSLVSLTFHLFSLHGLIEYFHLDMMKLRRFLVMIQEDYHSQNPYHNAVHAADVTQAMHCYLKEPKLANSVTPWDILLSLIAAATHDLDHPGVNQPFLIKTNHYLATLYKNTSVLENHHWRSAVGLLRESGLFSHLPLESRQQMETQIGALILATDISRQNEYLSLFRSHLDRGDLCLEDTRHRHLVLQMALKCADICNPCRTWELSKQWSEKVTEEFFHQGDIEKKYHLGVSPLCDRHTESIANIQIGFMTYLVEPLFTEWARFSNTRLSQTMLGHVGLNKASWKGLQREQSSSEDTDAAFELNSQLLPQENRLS
Chain of PDE8A (O60658 whole entry): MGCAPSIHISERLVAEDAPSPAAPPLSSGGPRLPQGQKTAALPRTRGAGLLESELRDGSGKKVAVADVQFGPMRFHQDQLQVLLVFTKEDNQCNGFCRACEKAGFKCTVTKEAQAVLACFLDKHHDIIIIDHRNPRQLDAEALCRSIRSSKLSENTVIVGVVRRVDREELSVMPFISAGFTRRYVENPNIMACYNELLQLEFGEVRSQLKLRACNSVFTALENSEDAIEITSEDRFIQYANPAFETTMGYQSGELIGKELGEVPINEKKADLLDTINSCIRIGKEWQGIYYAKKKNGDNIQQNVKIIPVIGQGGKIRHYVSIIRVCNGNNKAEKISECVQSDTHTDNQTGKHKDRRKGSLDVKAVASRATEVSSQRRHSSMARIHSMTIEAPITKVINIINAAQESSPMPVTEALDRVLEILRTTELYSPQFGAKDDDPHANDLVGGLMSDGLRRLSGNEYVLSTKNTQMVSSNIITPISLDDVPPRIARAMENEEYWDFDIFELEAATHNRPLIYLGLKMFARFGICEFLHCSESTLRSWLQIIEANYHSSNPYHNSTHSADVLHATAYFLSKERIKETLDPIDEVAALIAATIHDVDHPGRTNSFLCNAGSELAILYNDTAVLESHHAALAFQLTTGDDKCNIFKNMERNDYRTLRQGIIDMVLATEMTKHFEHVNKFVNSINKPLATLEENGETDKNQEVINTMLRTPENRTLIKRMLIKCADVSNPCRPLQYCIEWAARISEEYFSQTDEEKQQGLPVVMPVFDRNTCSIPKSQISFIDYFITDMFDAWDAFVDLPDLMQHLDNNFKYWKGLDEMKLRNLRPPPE
Chain of PDE9A (O76083 whole entry): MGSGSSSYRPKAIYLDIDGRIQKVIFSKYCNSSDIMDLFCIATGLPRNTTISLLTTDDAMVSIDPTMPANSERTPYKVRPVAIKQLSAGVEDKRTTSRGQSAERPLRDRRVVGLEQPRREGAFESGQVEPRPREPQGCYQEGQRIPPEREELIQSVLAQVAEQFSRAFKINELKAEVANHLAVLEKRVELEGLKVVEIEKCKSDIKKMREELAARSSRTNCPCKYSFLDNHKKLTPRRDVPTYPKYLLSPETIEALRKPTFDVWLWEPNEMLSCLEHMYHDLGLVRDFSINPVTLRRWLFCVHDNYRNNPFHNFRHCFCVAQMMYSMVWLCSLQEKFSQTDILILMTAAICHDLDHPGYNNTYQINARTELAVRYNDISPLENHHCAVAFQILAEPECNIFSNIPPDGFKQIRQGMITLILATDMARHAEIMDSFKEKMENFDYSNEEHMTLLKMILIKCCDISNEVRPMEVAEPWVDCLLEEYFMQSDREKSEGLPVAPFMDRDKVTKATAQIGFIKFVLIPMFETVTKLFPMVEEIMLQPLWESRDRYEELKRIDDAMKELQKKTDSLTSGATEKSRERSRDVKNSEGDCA

For `COc1cc2c(cc1OC1CCCCC1)CN1C(=O)OCC1C2` (racemic), the IC50 [1] was 13.9 µM, the IC50 [2] was 2.62 µM and the IC50 (PBMC [3]) was 8.4 µM.

For `CCCOc1cc2c(cc1OC)CC1COC(=O)N1C2` (racemic), the IC50 [2] was 22.4 µM.

Compound `COc1cc2c(cc1O)CN1C(=O)OCC1C2` (configuration not stated) has an IC50 [2] of over 100 µM.

In the case of `COc1cc2c(cc1OC1CCCC1)C(C)N1C(=O)OCC1C2` (mixture of isomers), the IC50 [1] is reported as 12.8 µM, the IC50 [2] is reported as 1.35 µM and the IC50 (PBMC [3]) is reported as 2.6 µM.

`COc1ccc(C2CNC(=O)C2)cc1OC1CCCC1` (configuration not stated) [ROLIPRAM] showed an inhibition in vivo at 10 mg/kg (Rattus norvegicus) of 32.3%, an IC50 (PBMC [3]) of 10.8 µM and an inhibition in vivo at 10 mg/kg (Mus musculus) of 41%.

`COc1cc2c(cc1OCC1CC1)CN1C(=O)OCC1C2` (racemic) gave an IC50 [1] of 7.15 µM, an IC50 [2] of 1.3 µM and an IC50 (PBMC [3]) of 9.58 µM.

`COc1cc2c(cc1OCc1ccccc1)CN1C(=O)OCC1C2` (configuration not stated) gave an IC50 [2] of 8.18 µM.

Work on `COc1cc2c(cc1OC1CCCC1)C(c1ccccc1)N1C(=O)OCC1C2` (mixture of isomers) yielded an inhibition in vivo at 10 mg/kg (Rattus norvegicus) of 28.1%, an IC50 [1] of 31.6 µM and an IC50 [2] of 1.95 µM. It also gave an IC50 (PBMC [3]) of 6.75 µM and an inhibition in vivo at 10 mg/kg (Mus musculus) of 40.4%.

Work on `CCCCCCOc1cc2c(cc1OC)CC1COC(=O)N1C2` (racemic) yielded an IC50 [2] of 6.05 µM.

Compound `CCCCCOc1cc2c(cc1OC)CC1COC(=O)N1C2` (racemic) has an IC50 [1] of 23.3 µM and an IC50 [2] of 4.1 µM.

With `COc1cc2c(cc1OC1CCCC1)C(C1CCCCC1)N1C(=O)OCC1C2` (mixture of isomers) the IC50 [1] was 26.7 µM, the IC50 [2] was 2.06 µM and the IC50 (PBMC [3]) was 9.05 µM.

For `COc1cc2c(cc1OC1CCCC1)CN1C(=O)OCC1C2` (racemic), the inhibition at 100 µM (PDE8A) was 12%, the inhibition at 100 µM (PDE6C) was 8% and the inhibition at 100 µM (PDE11A) was 3%. It also gave an inhibition in vivo at 10 mg/kg (Rattus norvegicus) of 42.3%, an inhibition at 100 µM (PDE1A) of 12% and an IC50 [1] of 5.13 µM. For the same compound, the inhibition at 100 µM (PDE5A) was 14%, the inhibition at 100 µM (PDE9A) was 2% and the inhibition at 100 µM (PDE2A) was 3%. For the same compound, the inhibition [4] was 100%, the IC50 [2] was 0.6 µM and the inhibition at 100 µM (PDE3B) was 5%. For the same compound, the IC50 (PBMC [3]) was 1.35 µM, the inhibition at 100 µM (PDE7A) was 5% and the “Ratio IC50” value (PBMC [5]) was 7. For the same compound, the inhibition in vivo at 10 mg/kg (Mus musculus) was 48.2% and the inhibition at 100 µM (PDE10A) was 1%.

For `COc1cc2c(cc1OC)CN1C(=O)OCC1C2` (racemic), the IC50 [2] was 52.1 µM.

For `CCCCCCC1c2cc(OC3CCCC3)c(OC)cc2CC2COC(=O)N21` (mixture of isomers), the IC50 [1] was 23.1 µM, the IC50 [2] was 2.1 µM and the IC50 (PBMC [3]) was 7.98 µM.
